ChEMBL document CHEMBL1828537, “Halogenated 2'-benzoylpyridine thiosemicarbazone (XBpT) chelators with potent and selective anti-neoplastic activity: relationship to intracellular redox activity” (J Med Chem, 2011)

Experiments:
[1] = Therapeutic index, ratio of IC50 for human MRC5 cells to IC50 for human SK-N-MC cells; assay type: cell-based; conditions: MRC5 cells and SK-N-MC cells, read-out: Ratio IC50
[2] = system: MRC5; test: Cytotoxicity against human MRC5 cells after 72 hrs […]; assay type: cell-based; conditions: MRC5, 72 h
[3] = Toxicity in human SK-N-MC cells assessed as cell viability after 3 hrs by trypan blue staining; assay type: cell-based; design: concentration or dose not given beside the values; conditions: read-out: Activity
Procedure, shortened: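 Viability of SK-N-MC cells judged by Trypan blue staining after the 3 h chelator incubation used in the 59Fe mobilization assays.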

[4] = system: SK-N-MC; test: Antiproliferative activity against human SK-N-MC cells after 72 hrs by MTS assay; assay type: functional, cell-based
[5] = system: SK-N-MC; test: Induction of intracellular reactive oxygen species production in human SK-N-MC cells assessed as oxidation of H2DCF into DCF at 25 uM after 3 hrs by FACS analysis relative to control; assay type: functional
[6] = system: SK-N-MC; test: Induction of Fe efflux in human SK-N-MC cells assessed as release of intracellular 59Fe up to 25 uM after 3 hrs by gamma-scintillation counting; assay type: functional
[7] = system: M109; test: Anticancer activity against mouse M109 cells xenografted in iv dosed CD2F1 mouse assessed as reduction in tumor growth after 5 days; assay type: functional
[8] = system: SK-N-MC; test: 59Fe uptake from transferrin in human SK-N-MC cells at 25 uM after 3 hrs relative to control

Row | IC50 [4] | SMILES | selectivity ratio [1] | IC50 [2] | viability at 3 h [3] | Activity [5] | Activity [6] | inhibition (INH) [7] | level, % of control at 25 µM [8]
1 | 0.009 µM | CN(C)C(=S)N/N=C(\c1ccccc1)c1ccccn1 | 116 | 1.01 µM | > 99% | 156% |  |  | 
2 | 0.004 µM | CN(C)C(=S)NN=C(c1ccccn1)c1ccccn1 |  |  | > 99% |  | 53% | 50% | 4%
3 | 0.012 µM | CCNC(=S)N/N=C(\c1ccccc1)c1ccccn1 | 64 | 0.738 µM | > 99% | 138% |  |  | 
4 | 2.53 µM | O=C(N/N=C/c1c(O)ccc2ccccc12)c1ccncc1 |  |  | > 99% |  | 55% |  | 6%
5 | 0.024 µM | CNC(=S)N/N=C(\c1ccccc1)c1ccccn1 | 96 | 2.32 µM | > 99% | 114% |  |  | 
6 | 5.59 µM | NC(=S)N/N=C(\c1ccccc1)c1ccccn1 |  | > 25 µM | > 99% |  |  |  | 
7 | 22.7 µM | CC(=O)N(O)CCCCCNC(=O)CCC(=O)N(O)CCCCCNC(=O)CCC(=O)N(O)CCCCCN [DEFEROXAMINE] |  |  | > 99% |  | 23% |  | 74%
